Values after ≈ are worked out from the molar mass of the structure shown.
What was measured:
[1] = tested on: Escherichia coli; assay: Antibacterial activity against Escherichia coli ATCC 35218 after 24 hrs by MTT assay; type: functional; settings: ATCC 35218, 24 h
Outline: (§1)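 MIC by MTT colorimetry in Mueller-Hinton medium. Inoculum was about 10⁵ cfu/mL, added to serial dilutions made from DMSO solutions, then incubated at 37 °C for 24 h. MTT in PBS (0.01 mol/L, pH 7.4; 2 mg/mL) was added to each well. Dye was extracted with isopropanol containing 5% 1 mol/L HCl for 12 h at room temperature, and OD was read at 550 nm.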

[2] = tested on: Pseudomonas fluorescens; assay: Antibacterial activity against Pseudomonas fluorescens after 24 hrs by MTT assay; type: functional; outline: as §1
[3] = tested on: Bacillus subtilis; assay: Antibacterial activity against Bacillus subtilis after 24 hrs by MTT assay; type: functional; outline: as §1
[4] = tested on: Staphylococcus aureus; assay: Antibacterial activity against Staphylococcus aureus after 24 hrs by MTT assay; type: functional; outline: as §1
[5] = biological target: T1, 3-oxoacyl-[acyl-carrier-protein] synthase 3 (Escherichia coli, UniProt C3TDZ2); assay: Inhibition of Escherichia coli FabH expressed in Escherichia coli DH10B cells assessed as incorporation of 3H signal in the product after 25 mins by liquid scintillation
T1 sequence (C3TDZ2 whole entry): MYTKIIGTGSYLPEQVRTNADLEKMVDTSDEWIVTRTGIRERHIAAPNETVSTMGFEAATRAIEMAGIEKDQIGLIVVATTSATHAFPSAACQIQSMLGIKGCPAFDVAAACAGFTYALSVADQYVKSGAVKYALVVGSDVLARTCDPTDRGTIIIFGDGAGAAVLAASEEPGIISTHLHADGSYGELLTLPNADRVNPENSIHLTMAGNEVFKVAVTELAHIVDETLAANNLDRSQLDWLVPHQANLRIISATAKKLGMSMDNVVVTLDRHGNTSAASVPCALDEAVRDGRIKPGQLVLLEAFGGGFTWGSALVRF
Outline: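 Native E. coli FabH was expressed from pET30 in DH10B and purified by Q-Sepharose, MonoQ and hydroxyapatite chromatography at 4 °C. Reaction used 20 mM Na₂HPO₄ pH 7.0, 0.5 mM DTT, holo-ACP and 1 nM FabH. It was stopped with ice-cold 50% TCA (5 min on ice) and the protein pelleted. ³H incorporation was read by liquid scintillation. Inhibitors came from DMSO stock, with final DMSO ≤2%.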

[6] = Toxicity in erythrocytes assessed as hemolytic activity; type: cell-based; settings: erythrocyte

Row | MIC [1] [µg/mL] | MIC [2] [µg/mL] | MIC [3] [µg/mL] | MIC [4] [µg/mL] | IC50 [5] [µM] | SMILES | LC30 [6] [µg/mL]
1 | 6.25 (≈ 12.6 µM) | 25 (≈ 50.6 µM) | 12.5 (≈ 25.3 µM) | 12.5 (≈ 25.3 µM) | 71.7 | O=C(Nc1ccccc1)N(Cc1cc(Br)cc(Br)c1O)c1ccc(F)cc1 | > 10000
2 | 25 (≈ 58.5 µM) | 50 (≈ 117 µM) | 50 (≈ 117 µM) | 12.5 (≈ 29.3 µM) |  | COc1ccc(N(Cc2cc(Br)ccc2O)C(=O)Nc2ccccc2)cc1 | 
3 | 50 (≈ 122 µM) | 50 (≈ 122 µM) | 12.5 (≈ 30.4 µM) | 50 (≈ 122 µM) |  | Cc1ccc(N(Cc2cc(Br)ccc2O)C(=O)Nc2ccccc2)cc1 | 
4 | 12.5 (≈ 26.3 µM) | 25 (≈ 52.5 µM) | 6.25 (≈ 13.1 µM) | 25 (≈ 52.5 µM) | 56.4 | O=C(Nc1ccccc1)N(Cc1cc(Br)ccc1O)c1ccccc1Br | > 10000
5 | 1.56 (≈ 3.61 µM) | 3.13 (≈ 7.25 µM) | 6.25 (≈ 14.5 µM) | 1.56 (≈ 3.61 µM) | 4.7 | O=C(Nc1ccccc1)N(Cc1cc(Br)ccc1O)c1ccc(Cl)cc1 | > 10000
6 | 3.13 (≈ 6.13 µM) | 12.5 (≈ 24.5 µM) | 25 (≈ 49 µM) | 6.25 (≈ 12.2 µM) | 10.1 | O=C(Nc1ccccc1)N(Cc1cc(Br)cc(Br)c1O)c1ccc(Cl)cc1 | > 10000
7 | 6.25 (≈ 14.5 µM) | 25 (≈ 57.9 µM) | 6.25 (≈ 14.5 µM) | 3.13 (≈ 7.25 µM) | 21.8 | O=C(Nc1ccccc1)N(Cc1cc(Br)ccc1O)c1ccccc1Cl | > 10000
8 | 50 (≈ 102 µM) | 50 (≈ 102 µM) | 50 (≈ 102 µM) | 6.25 (≈ 12.8 µM) |  | Cc1ccc(N(Cc2cc(Br)cc(Br)c2O)C(=O)Nc2ccccc2)cc1 | 
9 | 6.25 (≈ 13.1 µM) | 12.5 (≈ 26.3 µM) | 12.5 (≈ 26.3 µM) | 12.5 (≈ 26.3 µM) | 41 | O=C(Nc1ccccc1)N(Cc1cc(Br)ccc1O)c1ccc(Br)cc1 | > 10000
10 | 12.5 (≈ 22.5 µM) | 25 (≈ 45 µM) | 50 (≈ 90.1 µM) | 25 (≈ 45 µM) |  | O=C(Nc1ccccc1)N(Cc1cc(Br)cc(Br)c1O)c1ccc(Br)cc1 | 
11 | 50 (≈ 90.1 µM) | 6.25 (≈ 11.3 µM) | 50 (≈ 90.1 µM) | 50 (≈ 90.1 µM) |  | O=C(Nc1ccccc1)N(Cc1cc(Br)cc(Br)c1O)c1ccccc1Br | 
12 | 1.56 (≈ 3.76 µM) | 6.25 (≈ 15.1 µM) | 6.25 (≈ 15.1 µM) | 3.13 (≈ 7.54 µM) | 6.6 | O=C(Nc1ccccc1)N(Cc1cc(Br)ccc1O)c1ccc(F)cc1 | > 10000
13 | 12.5 (≈ 30.1 µM) | 25 (≈ 60.2 µM) | 25 (≈ 60.2 µM) | 50 (≈ 120 µM) | 37.4 | O=C(Nc1ccccc1)N(Cc1cc(Br)ccc1O)c1ccccc1F | > 10000
14 | 12.5 (≈ 24.7 µM) | 25 (≈ 49.4 µM) | 50 (≈ 98.8 µM) | 50 (≈ 98.8 µM) |  | COc1ccc(N(Cc2cc(Br)cc(Br)c2O)C(=O)Nc2ccccc2)cc1 | 

Further lines, the molecule ahead of its results:

Row | SMILES | MIC [1] [µg/mL] | MIC [2] [µg/mL] | MIC [3] [µg/mL] | MIC [4] [µg/mL] | IC50 [5] [µM] | LC30 [6] [µg/mL]
15 | NC[C@H]1O[C@H](O[C@H]2[C@H](O)[C@@H](O[C@H]3O[C@H](CO)[C@@H](O)[C@H](N)[C@H]3O)[C@H](N)C[C@@H]2N)[C@H](N)[C@@H](O)[C@@H]1O [BEKANAMYCIN] | 3.13 (≈ 6.47 µM) | 3.13 (≈ 6.47 µM) | 1.56 (≈ 3.23 µM) | 1.56 (≈ 3.23 µM) |  | 
16 | Oc1c(Br)cc(Br)cc1CNc1ccc(Br)cc1 | 25 (≈ 57.3 µM) | 50 (≈ 115 µM) | 50 (≈ 115 µM) | 50 (≈ 115 µM) |  | 
17 | O=C(Nc1ccccc1)N(Cc1cc(Br)cc(Br)c1O)c1ccccc1Cl | 6.25 (≈ 12.2 µM) | 25 (≈ 49 µM) | 50 (≈ 97.9 µM) | 12.5 (≈ 24.5 µM) | 51.5 | > 10000
18 | Oc1c(Br)cc(Br)cc1CNc1ccccc1Cl | 25 (≈ 63.9 µM) | 50 (≈ 128 µM) | 6.25 (≈ 16 µM) | 25 (≈ 63.9 µM) |  | 
19 | Oc1ccc(Br)cc1CNc1ccccc1F | 25 (≈ 84.4 µM) | 6.25 (≈ 21.1 µM) | 50 (≈ 169 µM) | 25 (≈ 84.4 µM) |  | 
20 | Oc1c(Br)cc(Br)cc1CNc1ccc(Cl)cc1 | 25 (≈ 63.9 µM) | 12.5 (≈ 31.9 µM) | 12.5 (≈ 31.9 µM) | 12.5 (≈ 31.9 µM) |  | 
21 | O=C(Nc1ccccc1)N(Cc1cc(Br)cc(Br)c1O)c1ccccc1F | 50 (≈ 101 µM) | 12.5 (≈ 25.3 µM) | 50 (≈ 101 µM) | 25 (≈ 50.6 µM) |  | 
22 | Oc1ccc(Br)cc1CNc1ccc(Cl)cc1 | 6.25 (≈ 20 µM) | 12.5 (≈ 40 µM) | 25 (≈ 80 µM) | 6.25 (≈ 20 µM) |  | 
23 | Cc1ccc(NCc2cc(Br)ccc2O)cc1 | 50 (≈ 171 µM) | 50 (≈ 171 µM) | 50 (≈ 171 µM) | 50 (≈ 171 µM) |  | 
24 | Oc1ccc(Br)cc1CNc1ccc(F)cc1 | 12.5 (≈ 42.2 µM) | 25 (≈ 84.4 µM) | 50 (≈ 169 µM) | 12.5 (≈ 42.2 µM) |  | 
25 | Cc1ccc(NCc2cc(Br)cc(Br)c2O)cc1 | 50 (≈ 135 µM) | 50 (≈ 135 µM) | 50 (≈ 135 µM) | 50 (≈ 135 µM) |  | 
26 | Oc1ccc(Br)cc1CNc1ccccc1Cl | 12.5 (≈ 40 µM) | 25 (≈ 80 µM) | 50 (≈ 160 µM) | 6.25 (≈ 20 µM) |  | 
27 | Oc1c(Br)cc(Br)cc1CNc1ccc(F)cc1 | 50 (≈ 133 µM) | 12.5 (≈ 33.3 µM) | 50 (≈ 133 µM) | 50 (≈ 133 µM) |  | 
28 | COc1ccc(NCc2cc(Br)ccc2O)cc1 | 50 (≈ 162 µM) | 50 (≈ 162 µM) | 50 (≈ 162 µM) | 50 (≈ 162 µM) |  | 
29 | Oc1ccc(Br)cc1CNc1ccc(Br)cc1 | 25 (≈ 70 µM) | 12.5 (≈ 35 µM) | 25 (≈ 70 µM) | 25 (≈ 70 µM) |  | 
30 | COc1ccc(NCc2cc(Br)cc(Br)c2O)cc1 | 50 (≈ 129 µM) | 50 (≈ 129 µM) | 25 (≈ 64.6 µM) | 50 (≈ 129 µM) |  | 
31 | Nc1ccn([C@H]2CC[C@@H](COP(=O)(O)O)O2)c(=O)n1 |  |  |  |  | 2.1 | > 10000
32 | Oc1c(Br)cc(Br)cc1CNc1ccccc1Br | 12.5 (≈ 28.7 µM) | 50 (≈ 115 µM) | 50 (≈ 115 µM) | 50 (≈ 115 µM) |  | 
33 | Oc1ccc(Br)cc1CNc1ccccc1Br | 25 (≈ 70 µM) | 25 (≈ 70 µM) | 50 (≈ 140 µM) | 50 (≈ 140 µM) |  | 
34 | Oc1c(Br)cc(Br)cc1CNc1ccccc1F | 50 (≈ 133 µM) | 50 (≈ 133 µM) | 50 (≈ 133 µM) | 25 (≈ 66.7 µM) |  | 
